Structures are written as SMILES.

Among the data in ChEMBL document CHEMBL4513216, “Probing the Open Global Health Chemical Diversity Library for Multistage-Active Starting Points for Next-Generation Antimalarials” (ACS Infect Dis, 2020) are cytotoxicity values, retold here.

This series in a line: Toxicity liver stage against HepG2, at 10uM. The format is cell-based. More on the design: test concentration 10 uM, cell line HepG2-A16-CD81EGFP. The conditions noted are these: human, HepG2-A16-CD81EGFP cells; read-out: INHIBITION
The procedure, abridged: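 Uninfected HepG2-A16-CD81EGFP cells, 3 × 10^3 per well, 1536-well, plated on prespotted compound at 10 μM final, parasite-free screening media added to match infected plates; puromycin 10 μM positive, DMSO 0.5% negative; run in parallel with 48 h PbLuc assay at 37 °C, 5% CO2; viability by CellTiter-Glo luminescence, normalized to controls.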
With `COCCNC(=O)c1ccc2c(=O)n3c(nc2c1)CCCCC3`, the cytotoxicity at 10 µM was 5.53%.
Under `CCOC(=O)CNC(=O)NCc1cccn1Cc1ccccc1` stands 9.71%; under `Cc1cnc2n(c1=O)C(CC(=O)NCc1cccnc1)CS2` (configuration not stated), 4.22%.
On to `COc1ccc(CC(C)(O)CNC(=O)Cc2cccs2)cc1` (configuration not stated), for which the cytotoxicity at 10 µM worked out at 14.7%.
As for `O=C(Cn1ccc2ccccc21)N1CCC(Oc2cnccn2)CC1`, the cytotoxicity at 10 µM amounted to 4.61%.
With `COc1ccccc1CN1CCC2(CCC(C(=O)N(C)C)O2)CC1` (configuration not stated) the figure was 0.493%; with `N#Cc1ccc(C(=O)N2CCC3(CC2)CC3)cc1`, 3.56%.
Regarding `CCc1ccc2c(C3CN(S(C)(=O)=O)C3)ncn2c1`, the cytotoxicity at 10 µM amounted to 10.6%.
With `Cc1ncoc1C(=O)N1C[C@@H]2CN(CC3CC3)CCO[C@@H]2C1` the figure was 9.23%.
With `Cc1ncsc1CN1C[C@@H]2CN(Cc3cccnc3)CCO[C@@H]2C1` the figure was 5.05%; with `O=C(NC1CCCCC1)N1C[C@@H]2OCCN(C(=O)c3ccco3)[C@@H]2C1`, -152%; with `COCC(=O)N1CC2(CCN(c3ccccc3)C2)C1`, 10.1%.
`CC(C)NC(=O)[C@H]1C[C@@H]2[C@@H](C1)OCCN2Cc1ccncc1`: the cytotoxicity at 10 µM was found to be 6.62%.
Under `CN(C)CCCNC(=O)c1ccccc1NC(=O)c1ccccc1Cl` stands -0.986%; under `CC(C)C[C@H](NC(=O)Cc1csc(-c2cccc(Cl)c2)n1)C(=O)O`, 3.51%; under `COc1ccc(C2=C(C)C(N3CCc4ccccc43)=NS2(=O)=O)cc1`, -4.66%.
For `N#Cc1ccc(OC2CCN(C(=O)c3ccc4c(c3)OCO4)CC2)nc1`, the cytotoxicity at 10 µM was -14.7%.
With `O=C1CC(c2ccsc2)c2sc(C(=O)O)c(-c3ccccc3)c2N1` (configuration not stated) the figure was 15.2%; with `CC(C)Oc1ncnc2c1CCN(Cc1cccs1)CC2`, -0.935%; with `CCn1cc(S(=O)(=O)N2CCN(S(=O)(=O)c3ccc(Br)s3)CC2)cn1`, 6.24%.
With `CCc1noc(C2CCCCN2C(=O)c2sccc2C)n1` (configuration not stated) the figure was 10.3%; with `Fc1cccc(Cc2cncc(C3CCCN3C3CCOCC3)n2)c1` (configuration not stated), -0.685%; with `CCCn1nc(C)c(C(=O)N(C)[C@@H]2CC[C@@H](OC)[C@@H]2O)c1C`, 4.36%.
For `CN1CCC(c2cc(CCO)ncn2)C1` (configuration not stated), the cytotoxicity at 10 µM came to 4.87%.
For the molecule `CC(=O)N1CCN(c2ccc(Cl)nn2)C(=O)C1`, the cytotoxicity at 10 µM was 6.69%.
Under `O=C(c1ccc(Cl)cc1)N1CCC(N2CCCNC2=O)CC1` stands 8.55%.
Under `CCc1ccc2c(c1)C(CCNC(=O)CSC(F)(F)F)C(=O)N2` (configuration not stated) stands -45.5%; under `CC(C)C(=O)Nc1cccc(OCC(=O)NCc2ccccc2F)c1`, -6.19%; under `CC(C)CN(CC(O)c1ccccc1)C(=O)NC(C)C` (configuration not stated), -3.96%.
`Cc1cc(C(=O)N(CC(=O)O)CC(C)C)ccc1F`: the cytotoxicity at 10 µM was -6.07%.
Under `COC(C)c1noc(CN(C)c2ncccn2)n1` (configuration not stated) stands 7.33%; under `CCC1CN(C)c2ccccc2CN1CCn1cncn1` (configuration not stated), 9.4%; under `Cc1csc(N(C)C(=O)C2CC(=O)N(c3ccccc3Cl)C2)n1` (configuration not stated), 11.8%.
Under `Cc1cc(C[S+]([O-])Cc2ccccc2F)no1` (configuration not stated) stands -3.71%; under `Cc1nnc(CN(C)CC(=O)N2CCCN(C3CCCC3)CC2)n1C`, 7.1%; under `COCCN(C(=O)c1nc(-c2ccco2)sc1C)C1CC1`, -8.96%.
`Cc1ccccc1CC(=O)NS(=O)(=O)c1cccc2cnccc12`: the cytotoxicity at 10 µM was -0.601%.
Under `COc1ccc(N(C)C(=O)c2cccc(S(C)(=O)=O)c2)cn1` stands 7.36%; under `CC(=O)N(Cc1ncc(C)o1)C1CCN(CCn2cccn2)C1` (configuration not stated), 6.49%; under `COc1ccc(CCNC2CCCN(c3ccc(C)nn3)C2)cc1` (configuration not stated), -3.65%.
Under `COCCCN(C)C(=O)c1cccc(Nc2cnccn2)c1` stands -8.43%.
Under `CC(=O)N1CCN(c2ccnc3c(F)cc(Br)cc23)CC1` stands 13.6%; under `CCNC(=O)N(C)CCCc1n[nH]c(N)c1C#N`, 10.3%.
`CC(C)(C)CN(CCC#N)Cn1cc(Cl)cn1`: the cytotoxicity at 10 µM was found to be 6.29%.
Under `CC1(C)CN(CC(F)(F)F)CCN1CC(=O)N1CCCCC1` stands 13.2%; under `Fc1ccc(C2CN(c3ncnc4[nH]ncc34)CCO2)cc1` (configuration not stated), 27.1%.
`CN(CC(=O)NCc1ccco1)Cc1nc2c(s1)CCCC2`: the cytotoxicity at 10 µM was 13.6%.
Under `Cc1sc(Br)cc1S(=O)(=O)NCc1ccccn1` stands -3.85%; under `CCc1ncc(C(=O)NC(C)(C)C(=O)OC)s1`, 5.01%.
Under `CC(=O)N1CCN(C(=O)CNc2c(C)cccc2OC(F)F)CC1` stands 3.24%.
As for `Cc1cnn(CCNCc2c(C)nn(-c3ccccc3)c2C)c1`, the cytotoxicity at 10 µM is -14.1%.
Under `Cc1nc(CSCc2ccc(OCC(F)(F)F)nc2)no1` stands -2.34%; under `CCC1COCCN1C(=O)NCc1nccn1Cc1ccccc1` (configuration not stated), -0.457%; under `Cc1ccc(S(=O)(=O)N2CCN(C)c3ccncc32)cc1F`, 9.21%.
Under `O=S(=O)(NCc1ccc(S(=O)(=O)N2CCCC2)s1)c1cc(Cl)cc(Cl)c1` stands -11.1%; under `CC(NCCN1CCC(N(C)C)CC1)c1ccc(F)cc1N(C)C` (configuration not stated), -13%; under `COc1ccc(C(C)N2CCC(CO)CC2)cc1Cl` (configuration not stated), -51.1%.
Under `Cc1nn(C)c(N(C)C)c1CNCc1cccnc1` stands 6%; under `CC(C)n1ccc(-c2cc(C(=O)N3CCCC3)c3ccccn23)n1`, -2.7%; under `Cc1noc(C)c1C(=O)N1CC[C@H]2C[C@@H](c3nccs3)O[C@@H]2C1`, -1.62%.
In the case of `Cc1nn(C)cc1-c1ccnc(N2CCN(c3cnccn3)CC2)n1`, the cytotoxicity at 10 µM was determined as 7.26%.
With `COc1ccccc1N1CCN(Cc2nccc(OC)c2OC)CC1=O` the figure was -4%.
Under `CCN(Cc1noc(C)n1)C(=O)C(c1cccc(C)c1)N(C)C` (configuration not stated) stands -1.34%; under `Cc1cc(NCc2ccc(C#N)cc2)n2nc(C)cc2n1`, -10.9%.
Regarding `Cc1nc(N(Cc2ccncc2)CC2CCCO2)c2ccsc2n1` (configuration not stated), the cytotoxicity at 10 µM was -155%.
With `O=C(O)c1cc(-c2ccoc2)cc(S(=O)(=O)N2CCSCC2)c1` the figure was 0.49%; with `COCc1cc(CNC(=O)c2cc(NC(C)=O)ccc2Cl)n[nH]1`, 5.3%; with `CCN(C)c1nccc(N2CCN[C@H]3CS(=O)(=O)C[C@H]32)n1`, 7.85%.
With `Cc1nc(CN(C)CC2CCCN(CCc3ccc(Cl)cc3)C2)no1` (configuration not stated) the figure was 8.15%; with `CC(C)n1cc(CN(C)C[C@@H]2CCCN3CCCC[C@H]23)cn1`, 0.276%; with `O=C(COCC(F)(F)C(F)F)N1CCC(c2ncc[nH]2)CC1`, -53.9%.
With `CCS(=O)(=O)c1ncc(CN2CCOCC2)n1CCCc1ccccc1` the figure was 7.57%; with `CCC(CO)N(Cc1ccsc1)Cc1ccc(-c2ccn[nH]2)s1` (configuration not stated), -1.37%.
As to `COC(C)(C)C(=O)NCC1CCN(Cc2cc3ccccc3[nH]2)C1` (configuration not stated), the cytotoxicity at 10 µM came to 5.85%.
With `Cc1nc(NC(=O)NC2CC(=O)N(C)C2)nn1C(C)C` (configuration not stated) the figure was -8.15%.
With `Cc1cc(CC(C)NC(=O)COc2ccc(F)cc2F)[nH]n1` (configuration not stated) the figure was -49%; with `Cc1cc(N2CCC(n3cc(CCCO)nn3)CC2)ccn1`, 3.6%.
With `CC(C1CCN(Cc2cnn(C)c2C2CC2)CC1)N1CCCC1` (configuration not stated) the figure was 6.29%.
As for `CC(C)CNC(=O)CN(C)S(C)(=O)=O`, the cytotoxicity at 10 µM was 13.7%.
With `COc1ccc(-c2nccnc2C2CCN(C(C)=O)CC2)cc1` the figure was -4.43%; with `CS(=O)(=O)N1CCC(C(=O)NC(Cc2ccsc2)c2ccccn2)CC1` (configuration not stated), -2.91%.
Under `COc1ccccc1N1CCC(CNCc2ccc(C#N)cc2)C1` (configuration not stated) stands -12.1%; under `O=C(CCc1nc2ccccc2[nH]1)N1CCCC(n2cccn2)C1` (configuration not stated), -15.9%; under `c1ccc(-c2cnc(CN3CCCC3Cn3cccn3)o2)cc1` (configuration not stated), -13.6%.
Under `O=C1OCCC1N1CCN(C(=O)Cc2ccccc2Cl)CC1` (configuration not stated) stands -9.2%; under `CCc1nccn1C1CCCN(C(=O)c2ccc3nncn3c2)C1` (configuration not stated), -12.7%; under `COc1cc(C(C)=O)ccc1OCC(=O)N(C)Cc1cnn(C)c1`, -3.88%.
As to `COCCN1CCC(CNC(=O)C2(c3cc(C)cc(C)c3)CCC2)C1` (configuration not stated), the cytotoxicity at 10 µM was -7.4%.
Turning to `CC(C)c1nc(C2CCCN(C(=O)CCCn3cncn3)C2)no1` (configuration not stated), the cytotoxicity at 10 µM was -3.29%.
With `CCc1c(C(=O)NCC(=O)OCC2CC2)cnn1-c1ccc(C)cc1`, the cytotoxicity at 10 µM is -3.81%.
With `O=C(NCCNc1ncccn1)C1CCN(CC(F)(F)F)CC1` the figure was -5.6%; with `COc1ccc(F)cc1C(C)NC(=O)Cn1ccc(=O)n(C)c1=O` (configuration not stated), -8.35%.
With `CC(=O)N1CCN(Cc2ccncc2)CC2(CC(=O)N(C)C2)C1` (configuration not stated) the figure was -1.83%.
Under `O=C(NCc1ccccn1)[C@H]1COC[C@H]2CN(c3ncccn3)C[C@H]21` stands 9.19%; under `Cc1nc(CN2CCN(CC3CCOC3)Cc3cccnc32)cs1` (configuration not stated), 11%; under `COCCN1CCC2(CC1)CC1(CCN(S(C)(=O)=O)CC1)N(C)C2=O`, 0.964%.
On to `Cn1cnc(S(=O)(=O)N2C[C@H](OCC3CC3)[C@H]3OCCC[C@H]32)c1`, for which the cytotoxicity at 10 µM was -149%.
